According to ChEMBL document CHEMBL3393006, “A new iridoid, verbascoside and derivatives with inhibitory activity against Taq DNA polymerase” (Bioorg Med Chem Lett, 2015):
Activity calls are given as the source filed them. The calls are words filed in the database; no cut-off is given here.

Columns and labels:
Thermus aquaticus = experiment: (§1) Inhibition of Thermus aquaticus DNA polymerase by PCR analysis
Procedure, shortened: (§2)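 Taq DNA polymerase (2.5 U) run in PCR mix of 40 mM Tris-acetate pH 8.3, 15 mM MgCl2, […], 2.5 mM each dNTP. Compounds were dissolved in DMSO and tested at varying concentrations, with 1:2 serial dilutions. Cycling was 35 cycles: 95 °C 1 min, 56 °C annealing, 72 °C 90 s. Read-out was densitometry of ethidium bromide-stained agarose gel bands. IC50 was interpolated from plots of activity versus inhibitor concentration.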

[1] = as §1; procedure, shortened: as §2

CC(=O)OC[C@H]1O[C@@H](O[C@@H]2OC=C[C@H]3[C@@H](OC(C)=O)[C@@H]4O[C@]4(COC(C)=O)[C@@H]23)[C@H](O)[C@@H](O)[C@@H]1O
inhibition (Thermus aquaticus): inactive

CC(C)(C)[Si](C)(C)OC[C@]12O[C@H]1[C@H](O[Si](C)(C)C(C)(C)C)[C@@H]1C=CO[C@@H](O[C@@H]3O[C@H](CO)[C@@H](O)[C@H](O)[C@H]3O)[C@@H]12
IC50 [1]: 78.1 µM

CC(C)(C)[Si](OC[C@H]1O[C@@H](O[C@@H]2OC=C[C@H]3[C@@H](O[Si](c4ccccc4)(c4ccccc4)C(C)(C)C)[C@@H]4O[C@]4(CO[Si](c4ccccc4)(c4ccccc4)C(C)(C)C)[C@@H]23)[C@H](O)[C@@H](O)[C@@H]1O)(c1ccccc1)c1ccccc1
inhibition (Thermus aquaticus): inactive

OCC1O[C@@H](O[C@@H]2OC=C[C@H]3[C@@H](O)[C@@H]4O[C@]4(CO)[C@@H]23)C(O)C(O)[C@@H]1O (single isomer, unassigned)
IC50 [1]: 21.6 µM

CC(=O)OC[C@H]1O[C@@H](O[C@@H]2OC=C[C@H]3[C@@H](OC(C)=O)[C@@H]4O[C@]4(COC(C)=O)[C@@H]23)[C@H](OC(C)=O)[C@@H](OC(C)=O)[C@@H]1OC(C)=O
inhibition (Thermus aquaticus): inactive

CC(C)(C)[Si](OC[C@H]1O[C@@H](O[C@@H]2OC=C[C@H]3[C@@H](O[Si](c4ccccc4)(c4ccccc4)C(C)(C)C)[C@@H]4O[C@]4(CO[Si](c4ccccc4)(c4ccccc4)C(C)(C)C)[C@@H]23)[C@H](O)[C@@H](O[Si](c2ccccc2)(c2ccccc2)C(C)(C)C)[C@@H]1O)(c1ccccc1)c1ccccc1
inhibition (Thermus aquaticus): inactive

CC(=O)OC[C@]12O[C@H]1[C@H](O)[C@@H]1C=CO[C@@H](O[C@@H]3O[C@H](CO)[C@@H](O)[C@H](O)[C@H]3O)[C@@H]12
inhibition (Thermus aquaticus): inactive

O=C(OC[C@H]1O[C@@H](O[C@@H]2OC=C[C@H]3[C@@H](OC(=O)c4ccccc4)[C@@H]4O[C@]4(COC(=O)c4ccccc4)[C@@H]23)[C@H](O)[C@@H](OC(=O)c2ccccc2)[C@@H]1OC(=O)c1ccccc1)c1ccccc1
inhibition (Thermus aquaticus): inactive

CC(C)(C)[Si](C)(C)OC[C@H]1O[C@@H](O[C@@H]2OC=C[C@H]3[C@@H](O[Si](C)(C)C(C)(C)C)[C@@H]4O[C@]4(CO[Si](C)(C)C(C)(C)C)[C@@H]23)[C@H](O)[C@@H](O)[C@@H]1O
IC50 [1]: 5.57 µM
